Reference: ChEMBL document CHEMBL1154008, “Synthesis and in vitro activity of new tetrahydronaphtho[1,2-b]azepine derivatives against Trypanosoma cruzi and Leishmania chagasi parasites” (Bioorg Med Chem Lett, 2009)

How the values were obtained:
[1] = tested on: Trypanosoma cruzi; assay: Antiparasitic activity against Trypanosoma cruzi 320I04 epimastigotes […] after 72 hrs; format: functional, organism-based
In short: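 Free parasite forms (T. cruzi 320I04 epimastigotes; L. chagasi MHOM/BR/74/PP75 promastigotes) exposed to compounds for 72 h at 27 °C. IC50/IC90 taken as the concentrations giving 50% or 90% growth inhibition. Values are representative of one experiment out of three.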

[2] = tested on: Leishmania chagasi; assay: Antiparasitic activity against Leishmania chagasi MHOM/BR/74/PP75 promastigotes infected in human THP1 cells after 72 hrs; conditions: MHOM/BR/74/PP75, THP-1, 72 h
[3] = Selectivity index, ratio of CC50 for african green monkey Vero cells to IC50 for Trypanosoma cruzi 320I04 epimastigotes; format: functional
In short: (§1)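 SI calculated as Vero CC50 divided by T. cruzi IC50, or THP-1 CC50 divided by L. chagasi IC50. Both values come from 72 h exposures: parasites at 27 °C, mammalian cells at 37 °C with MTT read-out.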

[4] = Cytotoxicity against african green monkey Vero cells after 72 hrs by MTT assay; format: cell-based; conditions: chlorocebus sabaeus
In short: (§2)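 Vero or transformed THP-1 cells exposed to a 3-fold compound dilution series, in triplicate, for 72 h at 37 °C. Toxicity read by MTT reduction. CC50/CC90 taken as the concentrations killing 50% or 90% of cells. Values are representative of one experiment out of three.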

[5] = Selectivity index, ratio of CC50 for african green monkey Vero cells to IC50 for Trypanosoma cruzi 320I04 intracellular amastigotes; format: functional
[6] = Selectivity index, ratio of CC50 for human THP1 cells to IC50 for Leishmania chagasi MHOM/BR/74/PP75 promastigotes; format: functional, THP-1; in short: as §1
[7] = tested on: Trypanosoma cruzi; assay: Antiparasitic activity against Trypanosoma cruzi 320I04 intracellular amastigotes infected in african green monkey Vero cells after 72 hrs; format: functional, organism-based; conditions: 320I04, Vero
[8] = Cytotoxicity against human THP1 cells after 72 hrs by MTT assay; format: cell-based; conditions: THP-1 cells; in short: as §2

SMILES	IC50 [1]	IC90 [1]	IC50 [2]	IC90 [2]	Ratio CC50/IC50 [3]	CC50 at 72 h [4]	CC90 at 72 h [4]	Ratio CC50/IC50 [5]	Ratio CC50/IC50 [6]	IC50 [7]	IC90 [7]	CC50 at 72 h [8]	CC90 at 72 h [8]
O[C@@H]1Cc2ccc3ccccc3c2N[C@H](c2ccccc2Cl)C1	0.5 µM	11 µM	30.6 µM	64.6 µM	193	96.5 µM	> 250 µM	9.1	2.2	10.6 µM	> 30 µM	66.1 µM	> 300 µM
COc1cccc([C@@H]2C[C@H](O)Cc3ccc4ccccc4c3N2)c1	14 µM	48.5 µM	17.9 µM	58.7 µM	7	97.6 µM	> 200 µM	4	10.9	24.3 µM	> 30 µM	195 µM	> 300 µM
